The nature of data set [1]: (§1) Selectivity index, ratio of CC50 for african green monkey vero cells to IC50 for amastigote stage of Leishmania donovani infected in mouse J774A.1 cells. The format is functional. The method in brief: (§2)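 Selectivity index calculated as CC₅₀ (Vero cells, 72 h MTT) divided by IC₅₀ against intracellular amastigotes in luciferase-reporter J-774A.1 macrophage assay.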
Data set [2] is described as follows: Cytotoxicity against african green monkey vero cells assessed as cell viability after 72 hrs by MTT assay. The settings on record: chlorocebus sabaeus. The format is cell-based. In outline:
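Exponentially growing Vero monkey kidney […] incubated with compounds for 72 h; viable cells detected with MTT (Mosmann method); CC₅₀ estimated.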
In general terms: Tetrazolium assays rely on reduction of a dye to a coloured formazan, in cell work by metabolically active cells.

For data set [3], the system named is Leishmania donovani. As to the kind of experiment: Antileishmanial activity against amastigote stage of Leishmania donovani infected in golden hamster assessed as inhibition of parasite multiplication at 50 mg/kg, ip administered 5 days measured on day 7 by Giemsa staining assay relative to control. The format is functional. The settings on record: for inhibition in vivo at 50 mg/kg: route intraperitoneal. The method in brief: (§3)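 Golden hamster L. donovani model; 50 mg/kg given ip for 5 days. Biopsies were taken on day 7 after the last dose, and amastigotes were counted by Giemsa staining. Percent inhibition was derived by comparing infection intensity in treated versus untreated animals and against the initial count in treated animals.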

The subject of data set [4] is Leishmania donovani. As to the kind of experiment: Antileishmanial activity against amastigote stage of Leishmania donovani infected in mouse J774A.1 cells assessed as parasite growth inhibition after 72 hrs by luciferase reporter gene assay. The format is functional, organism-based. The settings on record: J774.A1, 72 h. In outline:
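Mouse macrophage J-774A.1 cells (4 × 10^3/100 µL) were seeded, then infected with luciferase-transfected L. donovani promastigotes (4 × 10^4/100 µL), which transformed into intracellular amastigotes. Compounds at 0.62–40 µM for 72 h in CO₂ incubator. Medium replaced with PBS plus Steady-Glo; luminescence read. Growth inhibition versus untreated controls; IC₅₀ derived.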

Data set [5] deals with Leishmania donovani. As to the kind of experiment: Antileishmanial activity against promastigote stage of Leishmania donovani assessed as parasite growth inhibition at 25 uM after 72 hrs by luciferase reporter gene assay relative to untreated control. The format is functional. The settings on record: for inhibition of growth at 25 µM: read-out: GI. The method in brief:
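Luciferase-transfected L. donovani promastigotes (5 × 10^5/100 µL) exposed to compounds for 72 h. Suspension mixed 1:1 with Steady-Glo reagent; luminescence read as relative luminescence units. Inhibition calculated from luciferase activity of treated versus untreated parasites.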

Another data set has as its system Vero. The data set is described as §1. The format is functional. The method in brief: as §2
The subject of the next data set is Syrian golden hamster. As to the kind of experiment: Toxicity in golden hamster at 50 mg/kg, ip and po administered 5 days measured on day 7. The format is organism-based, Mesocricetus auratus. Also noted: dose 50 mg/kg, route oral. The settings on record: in vivo, 120 h.
For data set [6], the system named is Leishmania donovani. As to the kind of experiment: Antileishmanial activity against amastigote stage of Leishmania donovani infected in golden hamster assessed as inhibition of parasite multiplication at 50 mg/kg, po administered 5 days measured on day 7 by Giemsa staining assay relative to control. The format is functional. In outline: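 L. donovani-infected hamsters received 50 mg/kg orally for 5 days. Post-treatment biopsy was on day 7 after the last dose, with Giemsa-stained amastigote counts. Percent inhibition came from comparing treated animals with untreated animals and with the treated animals' initial counts.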

A short description of data set [7]: Metabolic stability in hamster liver microsomes at 25 uM by HPLC analysis in absence of NADPH and presence of CYP suicidal inhibitor 1-ABZT. The settings on record: cricetinae. For orientation: Microsomes from liver hold many membrane-bound enzymes, among them those of drug oxidation.
Data set [8] has as its system Leishmania donovani. As to the kind of experiment: Antileishmanial activity against Leishmania donovani infected in hamster assessed as inhibition of parasite multiplication relative to control. The format is functional. In outline: as §3

Calls of active or inactive are those of the source. The calls are words filed in the database; no cut-off is given here.

Consider `COc1cc(/C=C/C(=O)/C=C(\Nc2ccc(Cl)cc2)SC)cc(OC)c1OC`, for which the “Ratio CC50/IC50” value in data set [1] was 36. The CC50 (commonly the concentration that lowers cell viability or growth by half) at 72 h in [2] came out at 57.9 µM. In the data set on Leishmania donovani [3], the inhibition in vivo (commonly the drop in the measured response relative to a control, in per cent) at 50 mg/kg is 21%. In the data set with Leishmania donovani [4], the IC50 (commonly the concentration that gives 50% inhibition) stood at 1.6 µM. Also, in the data set with Leishmania donovani [5], the inhibition of growth at 25 µM worked out at 98.7%.

`COc1ccc(N/C(=C\C(=O)/C=C/c2cc(OC)c(OC)c(OC)c2)SC)cc1`: in data set [1], the “Ratio CC50/IC50” value is listed as 69. In [2], the CC50 at 72 h amounted to 184 µM. Also, in the data set on Leishmania donovani [3], the inhibition in vivo at 50 mg/kg came to 32%. For the same molecule, the IC50 with Leishmania donovani [4] was 2.6 µM. Besides, in the data set with Leishmania donovani [5], the inhibition of growth at 25 µM is 99.1%.

Regarding `COc1cc(/C=C/C(=O)/C=C(\NC2CCCCC2)SC)cc(OC)c1OC`, the “Ratio CC50/IC50” value in data set [1] turned out to be 7. Also, in data set [2], the CC50 at 72 h came to 22.7 µM. Besides, the IC50 with Leishmania donovani [4] amounted to 3.5 µM. Also, in the data set with Leishmania donovani [5], the inhibition of growth at 25 µM was found to be 98.9%.

For the molecule `COc1cc(/C=C/C(=O)/C=C(\Nc2ccc(F)cc2)SC)cc(OC)c1OC`, the “Ratio CC50/IC50” value in data set [1] is recorded as 36. In addition, in [2], the 50% cytotoxic concentration (CC50) at 72 h came out at 43.4 µM. Further, the inhibition in vivo at 50 mg/kg in the data set on Leishmania donovani [3] was found to be 72%. Also, the IC50 with Leishmania donovani [4] came to 1.2 µM. Besides, in the data set on Leishmania donovani [5], the inhibition of growth at 25 µM was found to be 97.9%.

Turning to `COc1cc(/C=C/C(=O)/C=C(\NCc2ccccc2)SC)cc(OC)c1OC`, the “Ratio CC50/IC50” value in data set [1] is 36. In addition, in data set [2], the CC50 at 72 h was 71.5 µM. Moreover, in the data set on Leishmania donovani [3], the inhibition – broadly, the percentage by which the read-out fell short of the control – is “inactive”. In addition, in the data set with Leishmania donovani [4], the IC50 came to 2 µM. The inhibition of growth at 25 µM in the data set with Leishmania donovani [5] amounted to 98.6%.

Sodium stibogluconate: in the data set on Vero, the Ratio CC50/IC50 worked out at 7. Moreover, in the data set with Leishmania donovani [3], the inhibition is 89%. Also, the “growth inhibition (GI)” value in the data set on Leishmania donovani [5] was “inactive”.

In the case of `COc1cc(/C=C/C(=O)/C=C(\Nc2ccccc2)SC)cc(OC)c1OC`, the Activity entry in the data set on Syrian golden hamster was “Non-toxic”. The “Ratio CC50/IC50” value in data set [1] came out at 31. Moreover, the inhibition in vivo at 50 mg/kg with Leishmania donovani [6] came out at 64%; with Leishmania donovani [3], 83%. Further, in data set [2], the CC50 at 72 h was 64.6 µM. Besides, in data set [7], the Stability result is reported as “Stable”. For the same molecule, in the data set on Leishmania donovani [4], the IC50 amounted to 2.1 µM. Moreover, the inhibition of growth at 25 µM with Leishmania donovani [5] amounted to 96.2%.

`COc1cc(/C=C/C(=O)C=C(SC)SC)cc(OC)c1OC`: the “inhibition (INH)” value in the data set with Leishmania donovani [8] was 66%.

As to `NC[C@@H]1O[C@H](O[C@H]2[C@@H](O)[C@H](O[C@@H]3[C@@H](O)[C@H](N)C[C@H](N)[C@H]3O[C@H]3O[C@H](CO)[C@@H](O)[C@H](O)[C@H]3N)O[C@@H]2CO)[C@H](N)[C@@H](O)[C@@H]1O` [PAROMOMYCIN], the “Ratio CC50/IC50” value in [1] came to 2. For the same molecule, in [2], the CC50 at 72 h was 86.6 µM. Moreover, the inhibition in vivo at 50 mg/kg in the data set with Leishmania donovani [3] is 46%. For the same molecule, the IC50 in the data set on Leishmania donovani [4] is 40.3 µM. Further, the “growth inhibition (GI)” value with Leishmania donovani [5] is “inactive”.

Source of the values: ChEMBL document CHEMBL2396538, “Synthesis and biological evaluation of a novel series of aryl S,N-ketene acetals as antileishmanial agents” (Bioorg Med Chem Lett, 2013).
